High-throughput results deposited in PubChem BioAssay by several laboratories.
CHOP UPR activ: apoptotic UPR (CHOP) activation. CHO-CHOP luciferase reporter, luminescence; percent of tunicamycin response over DMSO baseline. activation, % at 10 µM. hit rate 0.34% among 330,000. AID 449763;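 active = at 10 µM dose, activation of 40% or more, normalized to positive control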
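Evaluation: % reporter activation, DMSO baseline versus tunicamycin full activation; System: CHO-CHOP luciferase reporter cell line; Input: 500 cells/well; Incubation: 6 h compound treatment, 37 °C; Measured by: Steady-Glo luciferase luminescence; Dosing: one dose, 10 µM in 0.5% DMSO; Buffer or medium: F12 medium, 10% FBS; Benchmarks: positive tunicamycin 10 µg/mL, negative DMSO alone.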
UPR XBP1 act: adaptive UPR (XBP1) activation. CHO-XBP1 luciferase reporter, IRE1-XBP1 UPR activation, luminescence; percent of tunicamycin response, DMSO as zero. hit rate 0.33% among 330,000. activation, % at 20 µM. AID 463104;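 active = versus positive control, 20 µM dose yields 30% or more activation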
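assay system = CHO-XBP1 luciferase reporter cells | amount = 1000 cells/well | buffer or medium = F12 plus 10% FBS | compound dosing = single point, 20 µM final compound, 1% DMSO | incubation = 16-18 h cell attachment at 37 °C, then 6 h compound exposure | detection = Steady-Glo luminescence read | controls = tunicamycin 10 µg/mL and vehicle-only wells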
697 NFkB inh: lowers PMA/ionomycin-induced NF-kB signal in 697 B cells. 697 B-cell NF-kB luciferase reporter, 16 h. inhibition, % at 4 µM. hit rate 0.33% among 330,000; in the data active = inhibition above about 35%
Jurkat NFkB inh: inhibitors of the PMA/ionomycin-induced NF-kB reporter in Jurkat cells. PMA/ionomycin-induced NF-kB luciferase reporter, luminescence. inhibition, % at 4 µM. hit rate 0.53% among 330,000; in the data active = inhibition above about 50%
CHOP inhibitor: inhibitors of CHOP induction in ER stress response; CHO-K1 CHOP-promoter luciferase, tunicamycin-induced, 15-18 h; inhibition, % at 10 µM; hit rate 3.8% among 220,000;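 active = compounds that reduced the stress-induced luciferase reporter signal by more than about 70% of percent inhibition, limit read from the data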
Of the large screens only hits and unclear results are named; the others gave an inactive call. This is one part of a sample in which hits are shown more often than they occur.

O=C(Cc1ccc(Cl)cc1)N/N=C/c1ccncc1	none
CCOc1ccc(-c2ccc(/C=C3/C(=N)N4C=CSC4=NC3=O)o2)c([N+](=O)[O-])c1	CHOP inhibitor 86 (no result: CHOP UPR activ, UPR XBP1 act, 697 NFkB inh, Jurkat NFkB inh)
CC(=O)c1ccc(N2CCN(c3ncc(C(F)(F)F)cc3Cl)CC2)cc1	CHOP inhibitor 79
Cc1nn(CCc2nn[nH]n2)c2nc(-c3ccccc3)cc(C(F)(F)F)c12	none
Cc1cc(S(=O)(=O)N2CCCCCC2)c(Cl)cc1Cl	CHOP inhibitor 80
COc1cc(NC2c3ncccc3C(=O)N2Cc2ccco2)cc(OC)c1OC (stereo not given)	none
O=C(CSc1ncnc2c1oc1ccccc12)Nc1nccs1	none
Cc1cc(C)c2c(NC(=O)CCl)nn(C)c2n1	none
S=C1NC[C@H](c2ccccc2)N1CC1CCCCC1	none
N/C(=N\OC(=O)c1ccc([N+](=O)[O-])cc1Cl)c1ccccn1	none (no result: CHOP inhibitor)
COc1ccc2oc(C(=O)OC/C(O)=C(\C#N)c3nc4ccccc4[nH]3)c(C)c2c1	CHOP inhibitor 95
O=C(Nc1ccc(Cl)c(Cl)c1)Nc1ccc(N2CCCC2)c(S(=O)(=O)Nc2ccccc2Cl)c1	CHOP inhibitor 78.9
CCn1c(C2CC(=O)N(c3cc(C)cc(C)c3)C2)nc2ccccc21 (stereo not given)	CHOP inhibitor 74.8
Nc1cc(-c2ccc(Br)cc2)nn1S(=O)(=O)c1ccccc1	CHOP inhibitor 72.0
CC(=O)Nc1nc2cc3c(cc2s1)OCCO3	none (no result: CHOP inhibitor)
COc1cc(/C=C2/C(=N)N3C=CSC3=NC2=O)ccc1OCCOc1ccc(NC(C)=O)cc1	none
COc1ccccc1C(=O)Oc1ccc(C(C)(C)C)cc1	CHOP inhibitor 74.9
Cc1ccc2nc(-c3sc4nc(C)cc(C)c4c3N)[nH]c2c1	CHOP inhibitor 91
CC(C)=CCC/C(C)=C/CCC(C)NCCN1CCNCC1 (stereo not given)	CHOP inhibitor 95
Cc1ccc(C)c(N2CCN(C(=O)c3ccccc3Br)CC2)c1	CHOP inhibitor 87
O=c1cc2c(nn1Cc1c(Cl)cccc1Cl)-c1ccccc1CC2	CHOP inhibitor 85
Cn1c(=O)c2c(SCc3ccccn3)nc(CC(C)(C)C)nc2n(C)c1=O	CHOP inhibitor 73.7
N#Cc1c(-c2ccc(Cl)cc2)ccn2nc(CCC(=O)O)nc12	none
Cc1cc(C)c2c(CC(=O)Nc3nccs3)coc2c1	CHOP inhibitor 82
COC(=O)CSc1nc2[nH]ncc2c(=O)[nH]1	none
CC1(C)NC(=O)N(CC(=O)OCC(=O)Nc2cc(S(=O)(=O)N3CCCCC3)ccc2Cl)C1=O	CHOP inhibitor 79
C=CCc1ccc(O)c(-c2ccc(O)c(CC=C)c2)c1	none
O=C(CCc1ccccc1)NC(c1cccs1)c1cc(Cl)c2cccnc2c1O (stereo not given)	CHOP inhibitor 89 (no result: CHOP UPR activ, UPR XBP1 act, 697 NFkB inh, Jurkat NFkB inh)
CCOC(=O)/C(=N\Nc1cc(C(F)(F)F)ccc1Cl)N(CC)CC	none
Cc1nn(C(=O)c2cc([N+](=O)[O-])ccc2Cl)c(C)c1Br	none (no result: CHOP inhibitor)
COc1ccc(NC(=O)c2n[nH]c(=O)c3ccccc23)cc1S(=O)(=O)N1CCCCC1	none
Cc1cc(N2CCOCC2)n2nc(C)c(-c3ccc(Cl)cc3)c2n1	none (no result: CHOP inhibitor)
O=C1N/C(=N/N=C/c2ccccc2O)SC1Cc1ccc(F)cc1 (stereo not given)	CHOP inhibitor 90
CCOC(=O)c1c(N)sc(C(O)(C(F)(F)F)C(F)(F)F)c1-c1ccccc1	CHOP inhibitor 105
CCC(C)(C(=O)NC1CCCCC1)N(C(=O)CNC(=O)c1ccccc1)c1c(C)n(C)n(-c2ccccc2)c1=O (stereo not given)	none
Cc1ccccc1-c1noc(-c2ccccc2F)n1	CHOP inhibitor 78
O=C(/C(=N/N=C/c1ccc(O)c(O)c1O)c1ccccc1)c1ccccc1	CHOP inhibitor 72
CC(C)c1ccc(S(=O)(=O)/N=C2/C=C(Sc3ncn[nH]3)C(=O)c3ccccc32)cc1	CHOP inhibitor 81 (no result: CHOP UPR activ, UPR XBP1 act, 697 NFkB inh, Jurkat NFkB inh)
CCn1c(Cn2nnc(-c3ccccc3)n2)nnc1SCc1ccc(Cl)c(Cl)c1	CHOP inhibitor 81
Cc1ccc(NC(=O)Nc2ccc(F)cc2)nc1	CHOP inhibitor 77
COc1ccc(Oc2ccc(/C=C/C(=O)c3ccc(O)cc3)cc2[N+](=O)[O-])cc1	CHOP inhibitor 86
CC(C)=CCC/C(C)=C/C=N/NC(=O)c1cccc([N+](=O)[O-])c1	CHOP inhibitor 89
Clc1ccc(OCc2nn3c(C4CCCCC4)nnc3s2)c(Cl)c1	CHOP inhibitor 87
O=C1c2c(O)cc(O)cc2OC(c2ccc(O)c(O)c2)C1O (stereo not given)	none (no result: CHOP UPR activ, UPR XBP1 act, 697 NFkB inh, Jurkat NFkB inh)
Cc1ccc(-c2noc(CSc3ccccc3)n2)cc1	none
Cc1cc(=O)oc2cc(NC(=O)C3COc4ccccc4O3)ccc12 (stereo not given)	CHOP inhibitor 89
CCCCCCn1c(CN2CCC(C)CC2)nc2c1c(=O)n(C)c(=O)n2C	CHOP inhibitor 76
O=C1c2[nH]nc(-c3ccccc3O)c2C(c2ccc(F)cc2)N1Cc1ccco1 (stereo not given)	CHOP inhibitor 82
Cc1ccc(Cn2ccc(NC(=O)c3cc4nc(-c5ccco5)cc(C(F)(F)F)n4n3)n2)cc1	CHOP inhibitor 93
O=C1OCC2OC(O)C(O)C(O)C2OC(=O)c2cc(O)c(O)c(O)c2-c2c(O)c(O)c3oc(=O)c4c(c(O)c(O)c5oc(=O)c2c3c54)-c2c1cc(O)c(O)c2O (stereo not given)	none (no result: CHOP UPR activ, UPR XBP1 act, 697 NFkB inh, Jurkat NFkB inh)
COc1cc2nc(-c3ccccc3)nc(N3CCCC3)c2cc1OC	CHOP inhibitor 82 (no result: CHOP UPR activ, UPR XBP1 act, 697 NFkB inh, Jurkat NFkB inh)
Cc1ccc(-c2nc(CSCC(=O)NCCN3CCN(Cc4ccccc4)CC3)c(C)o2)cc1	CHOP inhibitor 75
O=C(Nc1cc2c(oc1=O)CCCC2=O)c1ccccc1	CHOP inhibitor 76.1
Cc1onc(-c2ccccc2)c1C(=O)NC(=S)NNC(=O)c1ccc(O)cc1O	none
Cc1cc(C)cc(-n2ccnc2SCC(=O)Nc2ccc3c(c2)OCCO3)c1	CHOP inhibitor 84
CC(=O)NS(=O)(=O)c1ccc(N=c2ssc3c2-c2ccc(C)cc2NC3(C)C)cc1	none
O=C(NCCc1ccccc1Cl)c1cc(COc2ccc(F)cc2F)on1	none (no result: CHOP inhibitor)
COc1ccc(/C=N/NC(=S)Nc2cccc(C(=O)O)c2)cc1OC	none
COc1ccc(CC2S/C(=N/N=C/c3ccccc3O)NC2=O)cc1 (stereo not given)	CHOP inhibitor 70
O=C1CC(c2ccco2)CC(O)=C1C=Nc1ccc(Br)cc1 (stereo not given)	CHOP inhibitor 87.4
COc1ccc(C2CC(C)(c3ccc(OC)cc3OC)Nc3ccccc3N2)c(OC)c1 (stereo not given)	CHOP inhibitor 80
O=c1[nH]c(=O)n(Cc2ccccc2)c2nc(-c3ccco3)cc(C(F)(F)F)c12	CHOP inhibitor 71
CN(C)S(=O)(=O)c1ccc(Cl)c(NC(=O)COC(=O)CN2C(=O)NC(C)(C)C2=O)c1	none
Cc1ccc2cc3cc(C(=O)N4CCN(Cc5ccccc5)CC4)sc3nc2c1	CHOP inhibitor 74
CCOC(=O)/C(N=Nc1c(Br)cc(Br)cc1Br)=C(\C)O	CHOP inhibitor 85
Cc1ccc(N2C(=O)NC(NS(=O)(=O)c3ccccc3)(C(F)(F)F)C2=O)cc1C (stereo not given)	none (no result: CHOP inhibitor)
O=C(Nc1ccccc1NC(=O)c1c(F)c(F)c(F)c(F)c1F)c1c(F)c(F)c(F)c(F)c1F	CHOP inhibitor 77
